Data set [1] relates to Rattus norvegicus. The data set is described as follows: Inhibition of testosterone levels in CD(SD) rat assessed as plasma testosterone level <0.04 ng/ml at 0.1 nmol/hr, sc administered continuously for 6 days through alzet osmotic pump measured after 6 days by radio-immunoassay. The format is functional, organism-based.
The subject of data set [2] is Rattus norvegicus. The data set is described as follows: Inhibition of testosterone levels in Crl:CD(SD) rat plasma assessed as plasma testosterone level <0.04 ng/ml at 30 pmol/hr, sc administered as continuous dosing through alzet osmotic pump for 1 week by radio-immunoassay. The format is functional, organism-based. Summed up:
(§1)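 Peptide dissolved in 50% DMSO at 3, 10, 30 or 100 µM, loaded into ALZET osmotic pumps for 3 to 100 pmol/h. Pumps implanted sc in 5 Crl:CD(SD) male rats. Plasma testosterone measured by RIA after 1 or 4 weeks. Values below the 0.04 ng/mL detection limit were treated as 0.04. Count of rats below the limit.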

Data set [3] has as its system Rattus norvegicus. Nature of the data set: Inhibition of testosterone levels in Crl:CD(SD) rat plasma assessed as plasma testosterone level <0.04 ng/ml at 100 pmol/hr, sc administered as continuous dosing through alzet osmotic pump for 1 week by radioimmunoassay. The format is functional, organism-based. Summed up:
as §1

Data set [4] deals with Rattus norvegicus. Nature of the data set: Inhibition of testosterone levels in Crl:CD(SD) rat plasma assessed as plasma testosterone level <0.04 ng/ml at 100 pmol/hr, sc administered as continuous dosing through alzet osmotic pump for 4 weeks by radioimmunoassay. Format: functional, organism-based. The method in brief: as §1
A short description of data set [5]: Cmax in Sprague-Dawley rat plasma at 1 mg/kg, sc by LC/MS analysis. Format: ADME, organism-based. Further details: dose 1 mg/kg, route subcutaneous. The method in brief: (§2)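 Single subcutaneous 1 mg/kg dose to SD rats (n=3 per group). Plasma drawn at 5, 10, 15, 30 min and 1, 2, 4, 8, 24 h. Proteins removed with 0.2% formic acid/methanol (1:4, v/v) plus acetonitrile, centrifuged, supernatant diluted in 0.4% aqueous formic acid, then measured by LC/MS. Noncompartmental analysis per rat, mean ± SD.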

Data set [6] is described as follows: Solubility of the compound in water at 20 mg/ml. The format is physicochemical. Particulars: buffer.
Data set [7] in a line: Inhibition of testosterone levels in sc dosed Crl:CD(SD) rat plasma assessed as compound dosing causing plasma testosterone level <0.04 ng/ml in all tested animals administered as continuous dosing through alzet osmotic pump for 1 to 4 weeks by radio-immunoassay. Format: functional.
Data set [8] is described as follows: Conformational changes of the compound in distilled water assessed as decrease in beta-sheet content at 0.1 mg/ml by preliminary circular dichroism analysis. More on the design: scale not given: the % may be the effect or the level left. On the technique in general: CD spectra are sensitive to the conformation of chiral molecules.
Data set [9] concerns the target KiSS-1 receptor (Homo sapiens, UniProt Q969F8). Nature of the data set: Agonist activity at human KISS1R expressed in CHO/dhfr cells assessed as increase in intracellular Ca2+ levels measured for 180 secs by Fluo 3-AM dye based FLIPR assay. The format is functional, cell-based. The method in brief: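 CHO cells expressing human KISS1R; FLIPR recording of ligand-induced [Ca2+]i rise over time. Maximum response taken and expressed as percent of the response to a maximal concentration of metastin(45-54). EC50 = concentration giving half-maximal mobilization, from nonlinear regression of smoothed data. Reported as ratio to the metastin(45-54) EC50.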

In data set [10] the target is KiSS-1 receptor (Rattus norvegicus, UniProt Q924U1). Nature of the data set: Agonist activity at rat KISS1R expressed in CHO/dhfr cells assessed as increase in intracellular Ca2+ levels measured for 180 secs by Fluo 3-AM dye based FLIPR assay. The format is functional, cell-based.
Data set [11] concerns Rattus norvegicus. Nature of the data set: Inhibition of testosterone levels in CD(SD) rat assessed as plasma testosterone level <0.04 ng/ml at 0.01 nmol/hr, sc administered continuously for 6 days through alzet osmotic pump measured after 6 days by radio-immunoassay. The format is functional, organism-based.
Data set [12] has as its system Rattus norvegicus. The data set is described as follows: Inhibition of testosterone levels in Crl:CD(SD) rat plasma assessed as plasma testosterone level <0.04 ng/ml at 10 pmol/hr, sc administered as continuous dosing through alzet osmotic pump for 1 week by radio-immunoassay. The format is functional, organism-based. The method in brief: as §1
Data set [13] in a line: Plasma concentration in Sprague-Dawley rat at 1 mg/kg, iv after 5 mins by LC/MS analysis. The format is ADME, organism-based. The method in brief:
(§3)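 Single intravenous 1 mg/kg bolus to SD rats (n=3 per group). Blood sampled at 5, 10, 15, 30 min and 1, 2, 4, 8, 24 h. Plasma deproteinized with 0.2% formic acid/methanol (1:4, v/v) plus acetonitrile, spun 15,000 rpm for 5 min, supernatant treated with 0.4% aqueous formic acid and spun again, then quantified by LC/MS. Noncompartmental parameters per rat, reported as mean ± SD.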

Data set [14] can be described thus: AUC (0 to 24 hrs) in Sprague-Dawley rat plasma at 1 mg/kg, iv up to 24 hrs by LC/MS analysis. Format: ADME, organism-based. Further details: dose 1 mg/kg, time < 24 hr, route intravenous. The method in brief: as §3
The nature of data set [15]: Volume of distribution in steady state in Sprague-Dawley rat plasma at 1 mg/kg, iv up to 24 hrs by LC/MS analysis. Format: ADME, organism-based. Particulars: read-out: Vdss. Summed up: as §3
A short description of data set [16]: Total clearance in Sprague-Dawley rat plasma at 1 mg/kg, iv up to 24 hrs by LC/MS analysis. The format is ADME, organism-based. The method in brief: as §3
A short description of data set [17]: Tmax in Sprague-Dawley rat plasma at 1 mg/kg, sc by LC/MS analysis. Format: ADME, organism-based. Summed up:
as §2

Data set [18] is described as follows: AUC (0 to 24 hrs) in Sprague-Dawley rat plasma at 1 mg/kg, sc by LC/MS analysis. More on the design: dose 1 mg/kg, time < 24 hr, route subcutaneous. Format: ADME, organism-based. The method in brief:
as §2

Data set [19] in a line: MRT in Sprague-Dawley rat plasma at 1 mg/kg, sc by LC/MS analysis. Format: ADME, organism-based. Summed up: as §2
The nature of data set [20]: Bioavailability in Sprague-Dawley rat plasma at 1 mg/kg, sc up to 24 hrs by LC/MS analysis. The format is ADME, organism-based. Summed up: as §2
The nature of data set [21]: MRT in Sprague-Dawley rat plasma at 1 mg/kg, iv by LC/MS analysis. The format is ADME, organism-based. Summed up:
as §3

The test system of data set [22] is Rattus norvegicus. The data set is described as follows: Inhibition of testosterone levels in Crl:CD(SD) rat plasma assessed as plasma testosterone level <0.04 ng/ml at 3 pmol/hr, sc administered as continuous dosing through alzet osmotic pump for 1 week by radio-immunoassay. Format: functional, organism-based. The method in brief:
as §1

Data set [23] deals with Rattus norvegicus. The data set is described as follows: Inhibition of testosterone levels in Crl:CD(SD) rat plasma assessed as plasma testosterone level <0.04 ng/ml at 30 pmol/hr, sc administered as continuous dosing through alzet osmotic pump for 4 weeks by radio-immunoassay. The format is functional, organism-based. The method in brief: as §1
Data set [24] can be described thus: Solubility of the compound in water up to 500 mg/ml. Format: physicochemical. Particulars: buffer.

These results are taken from ChEMBL document CHEMBL3860048 (J Med Chem, 2016).

As a reminder, the Cmax is the highest concentration seen after dosing. By EC50 is commonly meant the concentration giving half of the maximal effect. Broadly, the AUC(0-t) is exposure summed from dosing to a finite time, without extrapolation to infinity. As a reminder, the clearance is the rate of elimination divided by the concentration. The term Tmax denotes the time at which the peak concentration occurs. Usually MRT stands for a mean duration of stay, worked out from the concentration-time curve. One may read the bioavailability as dose-corrected exposure relative to a reference, in per cent.

The structures appear in SMILES notation. Active and inactive are the calls of the source. The rule behind the calls is not given here. Where a SMILES comes first, the peptide text is derived from it. [ ]: non-standard residue; d: D form. Phe(3-F) = N[C@@H](Cc1cccc(F)c1)C(=O)O; Arg(Me) = CNC(=N)NCCC[C@H](N)C(=O)O; azaGly = NNC(=O)O

KiSS-1 receptor (Homo sapiens, UniProt Q969F8), sequence (Q969F8 whole entry): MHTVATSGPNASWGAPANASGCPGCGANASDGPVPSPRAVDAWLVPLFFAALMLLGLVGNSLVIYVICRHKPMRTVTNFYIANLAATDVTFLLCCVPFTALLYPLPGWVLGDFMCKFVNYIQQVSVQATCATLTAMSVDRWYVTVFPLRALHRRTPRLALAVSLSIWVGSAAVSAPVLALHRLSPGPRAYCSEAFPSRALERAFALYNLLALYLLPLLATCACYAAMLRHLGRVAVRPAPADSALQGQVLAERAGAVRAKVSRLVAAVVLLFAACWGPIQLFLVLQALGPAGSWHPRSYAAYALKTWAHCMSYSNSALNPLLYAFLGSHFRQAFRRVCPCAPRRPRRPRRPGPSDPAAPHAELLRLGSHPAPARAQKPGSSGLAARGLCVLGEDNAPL
KiSS-1 receptor (Rattus norvegicus, UniProt Q924U1), sequence (Q924U1 whole entry): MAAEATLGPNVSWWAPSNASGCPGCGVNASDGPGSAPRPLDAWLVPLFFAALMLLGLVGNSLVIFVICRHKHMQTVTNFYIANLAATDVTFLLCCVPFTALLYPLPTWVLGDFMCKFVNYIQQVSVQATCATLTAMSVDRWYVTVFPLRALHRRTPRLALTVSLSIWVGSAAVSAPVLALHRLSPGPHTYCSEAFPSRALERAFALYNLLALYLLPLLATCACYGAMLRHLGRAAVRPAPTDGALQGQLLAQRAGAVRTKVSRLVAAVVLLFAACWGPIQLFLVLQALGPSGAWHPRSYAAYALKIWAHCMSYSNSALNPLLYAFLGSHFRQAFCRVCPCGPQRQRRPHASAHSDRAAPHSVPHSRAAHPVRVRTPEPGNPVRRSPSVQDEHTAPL

`CNC(=N)NCCC[C@H](NC(=O)[C@H](CC(C)C)NC(=O)NNC(=O)[C@H](Cc1ccccc1)NC(=O)[C@@H](NC(=O)[C@H](CC(N)=O)NC(=O)[C@@H](Cc1c[nH]c2ccccc12)NC(=O)[C@@H](Cc1ccc(O)cc1)NC(C)=O)[C@@H](C)O)C(=O)N[C@@H](Cc1c[nH]c2ccccc12)C(N)=O`: the inhibition result in the data set on Rattus norvegicus [1], in the data set with Rattus norvegicus [2], in the data set with Rattus norvegicus [3] and with Rattus norvegicus [4] was “Active” in each case. The compound further returned a Cmax in [5] of 100 ng/mL. For the same compound, the solubility result in [6] is reported as “Soluble”. Moreover, in data set [7], the MED is 100 pmol/h. For the same compound, the Activity in data set [8] amounted to 34.8%.

Take `CNC(=N)NCCC[C@H](NC(=O)[C@H](CC(C)C)NC(=O)NNC(=O)[C@H](Cc1ccccc1)NC(=O)[C@@H](NC(=O)[C@H](CC(N)=O)NC(=O)[C@@H](CCC(=O)O)NC(=O)[C@@H](Cc1ccc(O)cc1)NC(C)=O)[C@@H](C)O)C(=O)N[C@@H](Cc1c[nH]c2ccccc12)C(N)=O`: the values for the EC50 on KiSS-1 receptor [9] and on KiSS-1 receptor [10] were 0.022 µM and 0.04 µM, respectively. The inhibition entry in the data set on Rattus norvegicus [1] is “Active”.

Turning to `CNC(=N)NCCC[C@H](NC(=O)[C@H](CC(C)C)NC(=O)NNC(=O)[C@H](Cc1cccc(F)c1)NC(=O)[C@@H](NC(=O)[C@H](CC(N)=O)NC(=O)[C@H](CCC(=O)O)NC(=O)[C@@H](Cc1ccc(O)cc1)NC(C)=O)[C@@H](C)O)C(=O)N[C@@H](Cc1c[nH]c2ccccc12)C(N)=O` (Ac-[dY]ENT[Phe(3-F)][azaGly]L[Arg(Me)]W-NH2), the EC50 was found to be 0.00047 µM at KiSS-1 receptor [9] and 0.02 µM at KiSS-1 receptor [10]. The inhibition entry with Rattus norvegicus [11], with Rattus norvegicus [12] and in the data set on Rattus norvegicus [2] was “Active” in each case. The compound further came in with a concentration at 5 min in data set [13] of 2630 ng/mL. Also, the AUC(0-t) at 24 h in [14] is 1330 ng·h/mL; in [18] it was 1260 ng·h/mL. Also, the Vd in [15] was 0.406 L/kg. In data set [16], this compound showed a clearance of 12.8 mL/min/kg. Further, the Cmax in data set [5] is 703 ng/mL. For the same compound, in data set [17], the time to peak (Tmax) came to 23.4 min. In addition, the values for the mean residence time MRT in [19] and in data set [21] were 65.4 min and 31.8 min, respectively. The compound further had a bioavailability in [20] of 94.5%. In addition, in data set [6], the solubility entry is recorded as “Insoluble”.

`CNC(=N)NCCC[C@H](NC(=O)[C@H](CC(C)C)NC(=O)NNC(=O)[C@H](Cc1ccccc1)NC(=O)[C@@H](NC(=O)[C@H](CC(N)=O)NC(=O)[C@@H]1C[C@@H](O)CN1C(=O)[C@@H](Cc1ccc(O)cc1)NC(C)=O)[C@@H](C)O)C(=O)N[C@@H](Cc1c[nH]c2ccccc12)C(N)=O` [TAK-448]: the concentration for a half-maximal effect (EC50) on KiSS-1 receptor [9] worked out at 0.0052 µM; at KiSS-1 receptor [10], 0.036 µM. The inhibition result in the data set with Rattus norvegicus [11], with Rattus norvegicus [22], in the data set on Rattus norvegicus [12], with Rattus norvegicus [2] and with Rattus norvegicus [23] was “Active” each time. This compound also displayed a concentration at 5 min in data set [13] of 2850 ng/mL. For the same compound, the AUC(0-t) at 24 h in data set [14] is 1550 ng·h/mL; in data set [18], 679 ng·h/mL. Besides, the Vd in [15] was found to be 0.403 L/kg. In data set [16], this compound showed a clearance of 10.8 mL/min/kg. Besides, the maximum concentration (Cmax) in data set [5] is 342 ng/mL. The Tmax in data set [17] is 19.8 min. For the same compound, the results for the mean residence time (MRT) in [19] and in data set [21] were 72.6 min and 37.2 min, respectively. The bioavailability in data set [20] is 43.9%. In addition, the solubility result in data set [6] and in [24] was “Soluble” throughout. Also, the MED in data set [7] was found to be 30 pmol/h. For the same compound, the Activity in [8] stood at 21.9%.
